Assay results taken from ChEMBL document CHEMBL3414459, “Phenolic thio- and selenosemicarbazones as multi-target drugs” (Eur J Med Chem, 2015).
Calls of active or inactive are those of the source. The rule behind the calls is not given here.

How the values were obtained:
[1] = Antioxidant activity assessed as DPPH free radical scavenging activity incubated for 30 mins; type: physicochemical
Procedure, shortened: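 DPPH in HPLC-grade solvent mixed with compound in DMSO at 7 concentrations, or with DMSO alone as control. Kept in the dark at rt for 30 min, then A515 read against a blank. % DPPH remaining = A_sample/A_control × 100, plotted against concentration; EC50 taken from the straight line. Triplicate.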

[2] = Antioxidant activity assessed as H2O2 scavenging activity at 100 uM incubated for 20 mins by phenol red based assay; type: physicochemical
Procedure, shortened: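 Compound at 100 µM final, or DMSO control, in 0.1 M phosphate buffer pH 7.4 with H2O2 and 0.1 M NaCl, incubated in the dark at 37 °C for 20 min. Phenol red (0.2 mg/mL) and horseradish peroxidase (0.1 mg/mL) added, 15 min at 37 °C. NaOH added, 10 min at rt, A610 read. % reduction = (A_control − A_sample)/A_control × 100.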

[3] = Antioxidant activity assessed as inhibition of the lipid peroxidation at 0.74 mM incubated for 24 hrs by ferric thiocyanate method; type: physicochemical; settings: 740 µM
Procedure, shortened: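 Ferric thiocyanate method at 0.74 mM. 10.0 mM DMSO stock combined with methanolic linoleic acid in 0.2 M phosphate buffer pH 7.0. AAPH added, then 24 h at 50 °C in the dark; DMSO served as control. An aliquot was diluted in H2O–DMSO with NH4SCN and FeCl2 in HCl. After 3 min at rt, A546 read. % inhibition relative to control.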

[4] = Pro-oxidant activity assessed as hydroxyl radical generation through deoxyribose degradation by measuring change in absorbance at 0.83 mM by TBARS based spectrophotometry; type: ADME; settings: 830 µM
Procedure, shortened: (§1)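 Modified Halliwell deoxyribose assay with the compound at the stated concentration in 0.1 M phosphate buffer pH 7.4, with 2-deoxyribose, H2O2, and FeCl3 premixed with EDTA. Heated 1 h at 37 °C, then TBA in NaOH and trichloroacetic acid added and heated 15 min at 100 °C. Cooled, A532 read; DMSO as control. Repeated without deoxyribose to account for TBARS interference.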

[5] = Inhibition of baker's yeast alpha-glucosidase using p-nitrophenyl-alpha-D-glucopyranoside substrate assessed as reduction in p-nitrophenolate formation at 500 uM; settings: Saccharomyces bayanus
Procedure, shortened: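 α-Glucosidase in 0.1 M phosphate buffer pH 6.8 with p-nitrophenyl-α-D-glucopyranoside at K_M (250 µM; K_M 0.25 mM). Inhibitor at 500 µM final or DMSO, DMSO 5% v/v.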

[6] = Inhibition of baker's yeast alpha-glucosidase using p-nitrophenyl-alpha-D-glucopyranoside substrate assessed as inhibition constant for enzyme-compound binding by measuring reduction in p-nitrophenolate formation; design: species or system Saccharomyces cerevisiae
Procedure, shortened: (§2)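 Same α-glucosidase conditions: pH 6.8 phosphate buffer, 25 °C, A400 for p-nitrophenolate, 5% DMSO. Done for inhibitors exceeding 50% inhibition at 500 µM. Rates measured at 5 substrate concentrations from 0.25 to 4.0 K_m, each at a fixed inhibitor concentration, using 2–3 inhibitor concentrations. Lineweaver–Burk double reciprocal plots gave the inhibition mode and constants K_ia (E) and K_ib (ES).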

[7] = tested on: Saccharomyces bayanus; experiment: Non-competitive inhibition of baker's yeast alpha-glucosidase using p-nitrophenyl-alpha-D-glucopyranoside substrate assessed as reduction in p-nitrophenolate formation by Lineweaver-Burk plot; procedure, shortened: as §2
[8] = tested on: A549; experiment: Antiproliferative activity against human A549 cells after 48 hrs by sulforhodamine B assay; type: functional; settings: A549, 48 h
Procedure, shortened: (§3)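 Exponentially growing cells trypsinized into penicillin/streptomycin medium, >97% viable by trypan blue. Seeded per well: 10,000 (A549, HBL-100, HeLa, SW1573), 15,000 (T-47D), 20,000 (WiDr). Treatment began day 1, DMSO stocks 40 mM, 0.25% DMSO as control, triplicate, 48 h. Cells fixed with cold TCA 60 min at 4 °C, SRB stained, OD492 read, medium background subtracted.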

[9] = Antiproliferative activity against human HBL100 cells after 48 hrs by sulforhodamine B assay; type: functional; settings: HBL-100, 48 h; procedure, shortened: as §3
[10] = tested on: SW1573; experiment: Antiproliferative activity against human SW1573 cells after 48 hrs by sulforhodamine B assay; type: functional; settings: SW1573, 48 h; procedure, shortened: as §3
[11] = tested on: HeLa; experiment: Antiproliferative activity against human HeLa cells after 48 hrs by sulforhodamine B assay; type: functional; procedure, shortened: as §3
[12] = tested on: T47D; experiment: Antiproliferative activity against human T47D cells after 48 hrs by sulforhodamine B assay; type: functional; procedure, shortened: as §3
[13] = tested on: WiDr; experiment: Antiproliferative activity against human WiDr cells after 48 hrs by sulforhodamine B assay; type: functional; procedure, shortened: as §3
[14] = tested on: Saccharomyces bayanus; experiment: Potency index, ratio of Ki for acarbose to Ki for compound against baker's yeast alpha-glucosidase using p-nitrophenyl-alpha-D-glucopyranoside substrate assessed as reduction in p-nitrophenolate formation
[15] = Inhibition of baker's yeast alpha-glucosidase using p-nitrophenyl-alpha-D-glucopyranoside substrate assessed as inhibition constant for enzyme-substrate-compound binding by measuring reduction in p-nitrophenolate formation; procedure, shortened: as §2
[16] = Mixed inhibition of baker's yeast alpha-glucosidase using p-nitrophenyl-alpha-D-glucopyranoside substrate assessed as reduction in p-nitrophenolate formation by Lineweaver-Burk plot; settings: Saccharomyces bayanus; procedure, shortened: as §2
[17] = Potency index, ratio of IC50 for hydroxytyrosol to IC50 for test compound for antioxidant activity assessed as DPPH free radical scavenging activity incubated for 30 mins
[18] = tested on: Saccharomyces bayanus; experiment: Un-competitive inhibition of baker's yeast alpha-glucosidase using p-nitrophenyl-alpha-D-glucopyranoside substrate assessed as reduction in p-nitrophenolate formation by Lineweaver-Burk plot; procedure, shortened: as §2
[19] = Pro-oxidant activity assessed as hydroxyl radical generation through deoxyribose degradation by measuring change in absorbance at 0.42 mM by TBARS based spectrophotometry; type: ADME; settings: 420 µM; procedure, shortened: as §1
[20] = Pro-oxidant activity assessed as hydroxyl radical generation through deoxyribose degradation by measuring change in absorbance at 0.17 mM by TBARS based spectrophotometry; type: ADME; settings: 170 µM; procedure, shortened: as §1
[21] = Pro-oxidant activity assessed as hydroxyl radical generation through deoxyribose degradation by measuring change in absorbance at 0.083 mM by TBARS based spectrophotometry; type: ADME; settings: 83 µM; procedure, shortened: as §1
[22] = Inhibition of baker's yeast alpha-glucosidase using p-nitrophenyl-alpha-D-glucopyranoside substrate assessed as reduction in p-nitrophenolate formation
Procedure, shortened: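 Run in 0.1 M phosphate buffer, pH 6.8, with 5% (v/v) DMSO. […] Enzyme started the reaction at 25 °C, and p-nitrophenolate was followed at 400 nm. Percent inhibition came from rates with and without inhibitor. Where inhibition exceeded 50%, Ki and mode were derived by Lineweaver–Burk, using substrate 0.25–4.0 Km and 2–3 fixed inhibitor concentrations.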

Compound	EC50 [1] [µM]	inhibition (INH) [2]	inhibition (INH) [3]	Activity [4]	inhibition [5]	Ki [6] [µM]	GI50 [8] [µM]	GI50 [9] [µM]	GI50 [10] [µM]	GI50 [11] [µM]	GI50 [12] [µM]	GI50 [13] [µM]	Ki [15] [µM]	inhibition [16]	Ratio IC50 [17]	other results
Oc1ccc(/C=N/NC(=[Se])Nc2ccccc2)cc1	27.8	72.5%	31%	0.087	62%	336	1.4	13	19	3.7	7.2	16				inhibition [7]: Active
Oc1cc(O)c(/C=N/NC(=S)Nc2ccccc2)cc1O	13.9	Not Active	56.8%	0.067	100%	9.6	1.2	29	30	19	10	30				inhibition [7]: Active; Ratio Ki [14]: 8
O=Cc1cc(O)c(O)cc1O	5.97	80.3%	56.1%		inactive		> 100	> 100	> 100	> 100	> 100	> 100				
Oc1cc(/C=N/NC(=[Se])Nc2cccc3ccccc23)cc(O)c1O	8.87	38.1%	24.3%	0.067	98%	154	1.7	2.4	2.9	2.3	2.7	3.6	70.3	Active		
Oc1ccc(/C=N/NC(=S)Nc2ccccc2)cc1O	9.27	79.3%	72%		68%	708	1.6	35	24	7	25	27	134	Active	< 3	
Oc1ccc(/C=N/NC(=S)Nc2ccccc2)cc1	90.1	79.5%	5.5%	0.094	52%		34	43	35	42	88	61	213			inhibition [18]: Active
Oc1cc(/C=N/NC(=S)Nc2ccccc2)cc(O)c1O	7	80%	59.9%		70%	297	9.3	71	49	32	61	> 100	86.2	Active	< 3	
Oc1cc(/C=N/NC(=[Se])Nc2ccccc2)cc(O)c1O	4.87	64%	65.7%		95%	30.3	1.5	2	3.9	2.1	2.9	3.7	78.4	Active	< 3	
NNC(=[Se])Nc1cccc2ccccc12	6.65	56.9%	21.9%	0.064	14%										< 3	
Oc1ccc(/C=N/NC(=[Se])Nc2ccccc2)cc1O	8.77	69%	66.5%	0.097	81%	201	2.6	3.8	5.8	3.3	3.7	3.2			< 3	inhibition [7]: Active
Oc1cc(O)c(/C=N/NC(=[Se])Nc2cccc3ccccc23)cc1O	10.7	4.5%	43%		95%	33	1.7	4	5	3	3.5	5.2	76.8	Active	< 3	
OCCc1ccc(O)c(O)c1 [HYDROXYTYROSOL]	13.8															
O=Cc1ccc(O)c(O)c1 [PROTOCATECHUALDEHYDE]	6.57	78.3%	35.7%		inactive		42	> 100	54	49	> 100	> 100				
O=Cc1cc(O)c(O)c(O)c1	15.3	79.1%	Not Active		inactive		7.3	72	38	16	43	39				
O=c1[nH]cc(F)c(=O)[nH]1 [FLUOROURACIL]								5.5	4.3	15	47	49				
Oc1ccc(/C=N/NC(=[Se])Nc2cccc3ccccc23)cc1O	18.2	46.3%	72%	0.079	95%	57.8	1.1	2.6	3.2	2.2	2.5	2.8	69.8	Active		Activity [19]: 0.041; Activity [20]: 0.037; Activity [21]: 0.097
O=Cc1ccc(O)cc1 [4-HYDROXYBENZALDEHYDE]	> 250	Not Active	Not Active		inactive		> 100	> 100	> 100	> 100	> 100	> 100				
C[C@H]1O[C@H](O[C@H]2[C@H](O)[C@@H](O)[C@@H](O[C@H]3[C@H](O)[C@@H](O)C(O)O[C@@H]3CO)O[C@@H]2CO)[C@H](O)[C@@H](O)[C@@H]1N[C@H]1C=C(CO)[C@@H](O)[C@H](O)[C@H]1O (some centres undefined) [ACARBOSE]																Ki [22]: 77.9 µM
